How the values were obtained:
[1] = Plasma clearance in rat; assay type: ADME, organism-based
How it was run: (§1)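 Pharmacokinetics from six animals per species: three dosed iv and three dosed po.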

[2] = molecular target: GABA-A receptor; anion channel (Rattus norvegicus) (UniProt O09028+P15431+P18506+P18508+P19969+P20236+P23574+P23576+P28471+P28473+P30191+P62813+P63079+P63138+Q91ZM7+Q9ES14); test: Receptor occupancy in vivo by displacement of [3H]Ro 15-1788 binding from GABA-A receptor in rat, po; assay type: functional, organism-based
How it was run: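 Rat in vivo occupancy measured by [3H]Ro 15-1788 binding after oral dosing. Rats taken as a subgroup after the plus-maze trial, i.e. 30 min post-dose or later. ED50 derived from dose-dependent occupancy. Mean ± SEM, n = 5-10/group.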

[3] = Half life in rat; assay type: ADME, organism-based; settings: in vivo; how it was run: as §1
[4] = molecular target: GABA-A receptor; alpha-2/beta-3/gamma-2 (Homo sapiens) (UniProt P18507+P28472+P47869); test: Efficacy against recombinant human GABA-Aalpha2 plus beta-3-gamma-2 expressed in L(tk-) cells by whole cell patch clamp method relative to chlordiazepoxide; assay type: functional, cell-based
How it was run: (§2)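 Whole-cell patch clamp on αxβ3γ2 receptors stably expressed in L(tk-) cells, measuring the effect on current evoked by an EC20-equivalent of GABA. Reported relative to full agonist chlordiazepoxide (=1.0), or as direct percent modulation of the EC20 control, with inverse agonism given as percent. Mean of at least four independent experiments.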

[5] = molecular target: GABA-A receptor; alpha-3/beta-3/gamma-2 (Homo sapiens) (UniProt P18507+P28472+P34903); test: Efficacy against recombinant human GABA-Aalpha3 plus beta-3-gamma-2 expressed in L(tk-) cells by whole cell patch clamp method relative to chlordiazepoxide; assay type: functional, cell-based; how it was run: as §2
[6] = Oral bioavailability in rat; assay type: ADME, organism-based; settings: in vivo; how it was run: as §1
[7] = molecular target: T1, GABA-A receptor; alpha-5/beta-3/gamma-2 (Homo sapiens, UniProt P18507+P28472+P31644); test: Displacement of [3H]Ro-151788 from recombinant human GABA-Aalpha5 receptor plus beta3gamma2; assay type: protein-complex assay
T1 sequence (P18507 whole entry): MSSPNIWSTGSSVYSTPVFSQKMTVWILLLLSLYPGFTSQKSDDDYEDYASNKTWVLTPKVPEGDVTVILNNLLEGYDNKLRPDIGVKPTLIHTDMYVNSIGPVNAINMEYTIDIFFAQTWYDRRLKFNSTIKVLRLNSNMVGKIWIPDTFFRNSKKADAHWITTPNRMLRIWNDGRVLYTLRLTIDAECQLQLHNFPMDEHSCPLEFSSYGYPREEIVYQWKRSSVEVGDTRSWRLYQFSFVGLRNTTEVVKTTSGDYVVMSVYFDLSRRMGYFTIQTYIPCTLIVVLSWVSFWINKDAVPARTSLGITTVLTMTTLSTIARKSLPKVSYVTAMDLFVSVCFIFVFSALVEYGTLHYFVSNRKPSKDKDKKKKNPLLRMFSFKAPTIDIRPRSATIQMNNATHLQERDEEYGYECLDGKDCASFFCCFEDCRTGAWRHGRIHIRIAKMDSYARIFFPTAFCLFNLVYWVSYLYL
T1 sequence (P28472 whole entry): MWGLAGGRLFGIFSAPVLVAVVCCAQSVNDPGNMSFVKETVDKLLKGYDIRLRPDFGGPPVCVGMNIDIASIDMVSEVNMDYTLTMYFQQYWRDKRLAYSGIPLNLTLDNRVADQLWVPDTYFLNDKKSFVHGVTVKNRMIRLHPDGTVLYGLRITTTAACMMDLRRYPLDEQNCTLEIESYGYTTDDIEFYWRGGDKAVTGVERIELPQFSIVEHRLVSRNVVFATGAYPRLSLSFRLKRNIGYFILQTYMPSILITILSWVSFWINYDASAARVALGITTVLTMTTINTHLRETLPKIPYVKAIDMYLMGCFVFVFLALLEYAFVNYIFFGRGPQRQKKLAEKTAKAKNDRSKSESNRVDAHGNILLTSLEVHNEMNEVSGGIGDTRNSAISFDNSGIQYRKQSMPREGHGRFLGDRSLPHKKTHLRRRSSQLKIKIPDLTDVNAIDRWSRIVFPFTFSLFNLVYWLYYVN
T1 sequence (P31644 whole entry): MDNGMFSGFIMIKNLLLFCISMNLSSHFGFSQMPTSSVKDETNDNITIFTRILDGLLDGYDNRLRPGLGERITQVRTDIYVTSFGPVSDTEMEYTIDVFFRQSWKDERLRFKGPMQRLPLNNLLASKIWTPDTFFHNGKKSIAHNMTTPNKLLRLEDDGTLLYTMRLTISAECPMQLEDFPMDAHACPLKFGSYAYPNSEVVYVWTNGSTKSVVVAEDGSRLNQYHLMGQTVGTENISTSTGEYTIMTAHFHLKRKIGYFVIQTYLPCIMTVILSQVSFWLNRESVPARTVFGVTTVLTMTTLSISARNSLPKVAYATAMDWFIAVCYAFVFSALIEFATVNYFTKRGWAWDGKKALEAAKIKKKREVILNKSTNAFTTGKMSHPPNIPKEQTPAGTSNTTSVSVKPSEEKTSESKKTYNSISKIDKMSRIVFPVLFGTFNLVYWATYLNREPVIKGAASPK
How it was run: (§3)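 Benzodiazepine-site binding on stably transfected αxβ3γ2 receptors (x = 1, 2, 3 or 5). Inhibition curves run with [3H]Ro15-1788 at roughly twice its Kd. Ki derived by Cheng-Prusoff equation. Mean of three to six determinations.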

[8] = Stability in rat assessed as liver microsomal turnover; assay type: ADME, Microsome; settings: liver microsomes, read-out: Stability
How it was run: (§4)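 Test compound at 1 µM, with diazepam as control, incubated 0.25 h with pooled liver microsomes at 0.5 mg/mL protein. Compound remaining quantified by LC/MS/MS. Turnover is the mean of three determinations.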

[9] = Stability in human assessed as liver microsomal turnover; assay type: ADME, Microsome; settings: liver microsomes, read-out: Stability; how it was run: as §4
[10] = molecular target: T2, GABA-A receptor; alpha-1/beta-3/gamma-2 (Homo sapiens, UniProt P14867+P18507+P28472); test: Displacement of [3H]Ro-151788 from recombinant human GABA-Aalpha1 receptor plus beta3gamma2; assay type: protein-complex assay; how it was run: as §3
T2 sequence (P14867 whole entry): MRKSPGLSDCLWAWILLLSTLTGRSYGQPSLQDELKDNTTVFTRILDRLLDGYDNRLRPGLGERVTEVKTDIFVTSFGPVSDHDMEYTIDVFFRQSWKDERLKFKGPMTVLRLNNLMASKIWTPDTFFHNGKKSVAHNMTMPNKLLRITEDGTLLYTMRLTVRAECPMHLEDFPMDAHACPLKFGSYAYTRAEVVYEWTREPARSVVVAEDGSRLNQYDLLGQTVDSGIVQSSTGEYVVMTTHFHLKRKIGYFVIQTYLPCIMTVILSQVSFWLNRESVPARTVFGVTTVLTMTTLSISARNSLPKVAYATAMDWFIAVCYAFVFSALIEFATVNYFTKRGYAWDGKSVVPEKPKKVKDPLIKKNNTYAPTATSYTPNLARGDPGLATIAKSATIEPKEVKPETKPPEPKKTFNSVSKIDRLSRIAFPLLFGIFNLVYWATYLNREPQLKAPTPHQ
T2 sequence (P18507 whole entry): T1 sequence (P18507 whole entry)
T2 sequence (P28472 whole entry): T1 sequence (P28472 whole entry)

[11] = molecular target: GABA-A receptor; alpha-5/beta-3/gamma-2 (Homo sapiens) (UniProt P18507+P28472+P31644); test: Efficacy against recombinant human GABA-Aalpha5 plus beta-3-gamma-2 expressed in L(tk-) cells by whole cell patch clamp method relative to chlordiazepoxide; assay type: functional, cell-based; how it was run: as §2

clearance [1] [mL/min/kg] | Occ50 [2] [mg/kg] | half-life [3] [h] | Efficacy [4] | Efficacy [5] | bioavailability [6] [%] | Ki [7] [nM] | metabolised [8] [%] | metabolised [9] [%] | Ki [10] [nM] | Efficacy [11] | Activity [2] [mg/kg] | Structure (SMILES)
59 | 0.22 | 1.6 | 0.28 | 0.39 | 50 | 6 | 5 | 3 | 1.8 |  |  | Fc1cnc(-c2cc(-c3cnnc(-c4c(F)cncc4F)c3)ccc2F)c(F)c1
 |  |  | 0.36 | 0.4 |  | 5.1 | 4 | 7 | 2.6 | 0.14 | 0.7 | Fc1cnc(-c2cc(-c3cnnc(-c4c(F)cc(F)cc4F)c3)ccc2F)c(F)c1
3 | 0.09 | 10 | 0.43 | 0.7 | 100 | 2.8 | < 5 | 6 | 0.5 | 0.4 |  | Fc1cnc(-c2cc(-c3ccc(F)c(-c4ncccc4F)c3)cnn2)c(F)c1
1.3 | 0.52 | 53 | 0.12 | 0.44 | 88 | 12.1 | 3 | 3 | 1.5 | 0.01 |  | Fc1cnc(-c2cc(-c3ccc(F)c(-c4ncc(F)cc4F)c3)cnn2)c(F)c1
